Bioassay records as filed in PubChem BioAssay.
Shown is part of a subset that was picked to be rich in hits.
Lipid droplet – inhibitors of hepatocyte lipid droplet formation, primary screen, imaging, high-throughput imaging, BODIPY stain; AID 1656, 2009; inhibition, % at 6.5 µM; AML12 mouse hepatocytes, oleate lipid droplets; 240,000 tested, 0.4% active;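 active means lipid droplet intensity inhibited by at least 50%, with more than 500 cells counted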
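Assay system: AML12 hepatocytes (mouse); Probe or stimulus: oleic acid at 100 µM to induce lipid droplet formation; Dosing: compound at 6.5 µM only; Schedule: compound with oleate, overnight; Detection: fluorescence imaging, 20x objective, two fields per well; Measure: % inhibition of lipid droplet signal.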
p-CIP stab down – p/CIP-EGFP fusion destabilizers, primary screen, fluorescence, F442A cells; AID 1984, 2009; 16 h; 290,000 tested, 0.01% active; Q05BA5; decrease of EGFP signal, % at 10 µM;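 active means EGFP signal decrease of at least 30% at 10 µM or well 3 SD below plate mean, unless failing retest; inactive means the rest, including hits failing retest or dose response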
MDM2 E3 inh – MDM2-luciferase reporter signal enhancers, primary screen, MDM2 E3 ligase inhibitor project, cell-based, luminescence, 1536-well | cell-based MDM2 ubiquitination luciferase reporter, 2 h; 0 = plate control, 100 = twice control, blank-subtracted | signal enhancement, % at 5 µM | E3 ubiquitin-protein ligase Mdm2 (Homo sapiens), Q00987 | 210,000 tested, 0.11% active;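 active means signal enhancement of 30% or more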;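 further: luminescence tracks abundance of the self-degrading MDM2-luciferase fusion protein; higher signal means inhibition of MDM2 E3 ligase activity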
Target sequence (Q00987 whole entry, looked up, the tested form may be a part): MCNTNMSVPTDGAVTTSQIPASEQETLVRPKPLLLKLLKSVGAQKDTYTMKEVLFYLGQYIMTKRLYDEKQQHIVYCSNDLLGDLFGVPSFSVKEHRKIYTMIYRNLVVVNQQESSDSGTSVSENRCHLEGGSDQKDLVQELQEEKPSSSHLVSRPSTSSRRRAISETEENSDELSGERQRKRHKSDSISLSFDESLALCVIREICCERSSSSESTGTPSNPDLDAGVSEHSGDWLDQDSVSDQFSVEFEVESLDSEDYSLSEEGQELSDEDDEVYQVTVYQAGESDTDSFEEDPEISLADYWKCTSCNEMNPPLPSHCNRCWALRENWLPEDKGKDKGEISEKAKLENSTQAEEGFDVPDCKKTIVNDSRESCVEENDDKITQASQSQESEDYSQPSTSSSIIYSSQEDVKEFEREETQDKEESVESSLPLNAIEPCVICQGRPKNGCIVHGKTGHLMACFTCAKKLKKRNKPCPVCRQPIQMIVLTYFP
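Material: stable MDM2–luciferase fusion reporter cells / Quantity: 2000 cells/well / Dosing: single 5 µM compound dose, 0.2% final DMSO / Buffer or medium: DMEM / Schedule: 4 h cell settling then 2 h compound exposure, 37 °C / Detection: luminescence with SteadyLite reagent, 15 min at room temperature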
Lipid drop inh – hepatocyte lipid droplet accumulation inhibitors, confirmation, imaging, AML12 mouse hepatocytes, single concentration, high-content; AID 463183, 2010; 870 tested, 65% active; BODIPY lipid droplet imaging; droplets induced with 100 µM oleic acid; inhibition, % at 5.2 µM; shares compounds with Lipid droplet;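 active means inhibition of lipid droplet metric at least 50%, with more than 300 cells in each of four replicates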
AML12 cytotox – AML12 hepatocyte cytotoxicity, counter-screen for hepatic lipid droplet formation project, imaging, DAPI nuclear morphology imaging; shares compounds with Lipid droplet; AML12 mouse hepatocytes; stronger effect = higher value; cells fed 100 µM oleate overnight; z-score at 5 µM; 870 tested, 3% active; AID 463200, 2010; in the data active means z-score above about 6.3;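 further: compound exposure lasted overnight at 37 °C before fixation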
AML12 tox ATP – AML12 hepatocyte cytotoxicity, confirmation, cytotoxicity control for hepatic lipid droplet formation project, cell-based, single concentration; 530 tested, under 10 active; AML12 mouse hepatocyte viability, ATP luminescence; cells loaded with 100 µM oleic acid; shares compounds with Lipid droplet; cytotoxicity, % at 50 µM;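 active means cytotoxicity above 50% in each of four replicates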;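 further: compound exposure lasted overnight at 37 °C before the ATP read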
Numbers stand for hits.

What do the screens show for `O=C(COc1ccc(Cl)cc1)Nc1ccc2c(c1)C(=O)NC2=O`?
Lipid droplet: 59.5; p-CIP stab down: inactive; Lipid drop inh: inactive; AML12 cytotox: inactive

What do the screens show for `COc1ccccc1N1CCN(C(=O)Cn2ncc3c([nH]c4ccccc43)c2=O)CC1`?
Lipid droplet: 52.4; p-CIP stab down: inactive; Lipid drop inh: 70.8; AML12 cytotox: inactive; AML12 tox ATP: inactive

What do the screens show for `COC(=O)C1=C(C(=O)OC)[C@@H]2N(C)c3ccccc3[C@@]23C[C@@H](C(=O)OC)N=C3N1`?
Lipid droplet: inactive; p-CIP stab down: inactive; MDM2 E3 inh: inactive

What do the screens show for `COc1ccc(-c2noc(CN(C)C(=O)c3ccc4c(c3)OCO4)n2)cc1`?
Lipid droplet: inactive; p-CIP stab down: inactive

Results for Cc1c(/C=N/O)c2ccccn2c1C=O ?
Lipid droplet: inactive; p-CIP stab down: inactive; MDM2 E3 inh: inactive

What do the screens show for `CCOc1ccc(CCNC(=O)Cn2cccc2C(=O)c2ccccc2)cc1OCC`?
Lipid droplet: 84.1; p-CIP stab down: inactive; MDM2 E3 inh: inactive; Lipid drop inh: 108.8; AML12 cytotox: inactive; AML12 tox ATP: inactive

Results for Cc1cc(C)c(C)c(S(=O)(=O)N2CCN(C(=O)CCc3nc4ccccc4c(=O)[nH]3)CC2)c1C ?
Lipid droplet: inactive; p-CIP stab down: inactive

Results for CCn1cc(C(=O)NCCC(C)C)c(=O)c2cc(F)c(N3CCN(C(=O)c4ccco4)CC3)cc21 ?
Lipid droplet: inactive; p-CIP stab down: inactive

Results for CCOc1ccc(CCNC(=O)Cn2c(-c3nonc3N)nc3ccccc32)cc1OCC ?
Lipid droplet: 75.2; p-CIP stab down: inactive; MDM2 E3 inh: inactive; Lipid drop inh: 100.8; AML12 cytotox: inactive; AML12 tox ATP: inactive

Results for CCc1ccc(N(C(=O)CCC(=O)Nc2cc(C)on2)C(C(=O)NC(C)(C)C)c2ccc(OC)cc2)cc1 (centres undefined) ?
Lipid droplet: inactive; p-CIP stab down: inactive

How did CCOC(=O)CSc1c(-c2ccc(Cl)cc2)[nH]c2ccccc12 do in these assays?
Lipid droplet: inactive; p-CIP stab down: inactive; MDM2 E3 inh: inactive

Results for COc1ccc(C(C(=O)NC(C)(C)C)N(CCC(C)C)C(=O)CCC(=O)Nc2cc(C)on2)cc1 (centres undefined) ?
Lipid droplet: 114; p-CIP stab down: inactive; Lipid drop inh: 108; AML12 cytotox: inactive; AML12 tox ATP: inactive

Results for CCOc1ccc(-c2nc(C)c(C(C)=O)n2O)cc1 ?
Lipid droplet: inactive; p-CIP stab down: inactive; MDM2 E3 inh: inactive

How did Cc1ccc(N2C(=O)c3ccccc3NC2(C(=O)O)c2ccccc2)cc1Cl (centres undefined) do in these assays?
Lipid droplet: 50.4; p-CIP stab down: inactive; Lipid drop inh: inactive; AML12 cytotox: inactive; AML12 tox ATP: inactive

Results for CC1CN(c2ccccc2)NC1=O (centres undefined) ?
Lipid droplet: inactive; p-CIP stab down: inactive; MDM2 E3 inh: inactive

What do the screens show for `Cc1c(Cl)cccc1NC(=O)Cn1c(-c2ccc(F)cc2)noc1=O`?
Lipid droplet: inactive; p-CIP stab down: inactive; MDM2 E3 inh: inactive

Results for Cc1cccc(OCC(=O)NNC(=O)C2CCCCC2C(=O)O)c1 (centres undefined) ?
p-CIP stab down: inactive; MDM2 E3 inh: inactive

What do the screens show for `CCOC(=O)C1=C(C)NC(=O)NC1/C=C/c1ccccc1OC` (centres undefined)?
Lipid droplet: inactive; p-CIP stab down: inactive; MDM2 E3 inh: inactive

Results for COc1cccc(C(=O)NC2CCCc3c2cnn3-c2cc(C)cc(C)c2)c1 (centres undefined) ?
Lipid droplet: 73.8; p-CIP stab down: inactive; Lipid drop inh: 107.8; AML12 cytotox: inactive; AML12 tox ATP: inactive

Results for Cc1ccc([N+](=O)[O-])c2c1C(N1CC(C)OC(C)C1)C(C)(C)O2 (centres undefined) ?
Lipid droplet: inactive; p-CIP stab down: inactive; MDM2 E3 inh: inactive

How did COc1ccc(C(=O)Nc2ccc(N3CCN(C)CC3)cc2)cc1OC do in these assays?
p-CIP stab down: inactive

What do the screens show for `COc1ccc(Br)cc1C(=O)Nc1cccc(NC(=O)c2ccco2)c1`?
p-CIP stab down: inactive; MDM2 E3 inh: inactive

How did C(=N\Nc1nc(N2CCCCC2)nc(N2CCCCC2)n1)/c1c[nH]c2ccccc12 do in these assays?
Lipid droplet: inactive; p-CIP stab down: inactive; MDM2 E3 inh: inactive

How did CCC(=O)N1CCc2cc(S(=O)(=O)NCCc3ccc(S(N)(=O)=O)cc3)ccc21 do in these assays?
Lipid droplet: inactive; p-CIP stab down: inactive

How did COc1cc(O)c(C(CC(=O)N2CCCC(C)C2)c2cc(OC)c(OC)c(OC)c2)c(OC)c1 (centres undefined) do in these assays?
Lipid droplet: inactive; p-CIP stab down: inactive; MDM2 E3 inh: inactive

What do the screens show for `O=C(/C=C/c1ccccc1)CC(=O)c1ccccc1O`?
Lipid droplet: inactive; p-CIP stab down: inactive; MDM2 E3 inh: inactive

Results for COC(=O)/C(=C\c1ccc2c(c1)c1ccccc1n2C)NC(=O)c1ccccc1 ?
Lipid droplet: 51.7; p-CIP stab down: inactive; MDM2 E3 inh: inactive; Lipid drop inh: 92.6; AML12 cytotox: inactive; AML12 tox ATP: inactive

What do the screens show for `CN(C1=C(NC(=O)c2ccc(Cl)cc2)C(=O)c2ccccc2C1=O)c1ccccc1`?
Lipid droplet: 69; p-CIP stab down: inactive; MDM2 E3 inh: inactive; Lipid drop inh: 91; AML12 cytotox: inactive

Results for CCOC(=O)CSc1c(-c2cccs2)[nH]c2ccccc12 ?
Lipid droplet: 83; p-CIP stab down: inactive; MDM2 E3 inh: inactive; Lipid drop inh: 95; AML12 cytotox: inactive; AML12 tox ATP: inactive

What do the screens show for `CCCCCn1c(N)c(-c2nc3ccccc3o2)c2c([N+](=O)[O-])nn(CC)c(=O)c21`?
Lipid droplet: inactive; p-CIP stab down: inactive; MDM2 E3 inh: inactive

What do the screens show for `Cc1cc(C)cc(NC(=O)CSc2nc3ccccc3nc2N2CCCC2)c1`?
Lipid droplet: 70.5; p-CIP stab down: inactive; Lipid drop inh: 107.3; AML12 cytotox: inactive; AML12 tox ATP: inactive

What do the screens show for `COc1ccc(CN2CCNC(=O)C2CC(=O)N2CCCO2)c(OC)c1` (centres undefined)?
Lipid droplet: inactive; p-CIP stab down: inactive; MDM2 E3 inh: inactive

What do the screens show for `CCN(Cc1ccccc1)C(=O)C1CCN(C(=O)Nc2ccccc2)CC1`?
Lipid droplet: 77; p-CIP stab down: inactive; Lipid drop inh: 104; AML12 cytotox: inactive; AML12 tox ATP: inactive

How did Cc1cccc(N(Cc2cc(=O)[nH]c3ccccc23)C(=O)CCl)c1 do in these assays?
Lipid droplet: 55; p-CIP stab down: inactive; Lipid drop inh: 80; AML12 cytotox: inactive

What do the screens show for `CN(Cc1ccccc1)C(=O)N1CCOCC1`?
Lipid droplet: inactive; p-CIP stab down: inactive; MDM2 E3 inh: inactive
